Test results: ChEMBL document CHEMBL4257458, “Antiproliferative activities of alkaloid-like compounds” (Medchemcomm, 2017)
Active and inactive are the calls of the source. The calls are words filed in the database; no cut-off is given here.

Legend:
[1] = tested on: MDA-MB-231; experiment: Growth inhibition of human MDA-MB-231 cells at 50 uM after 48 hrs by MTS assay; assay type: functional, cell-based
In short: (§1)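 Cells in DMEM with 10% FBS and 1% penicillin/streptomycin, 37 °C, 5% CO2; 7 × 10^3 cells per well, serum removed after 24 h, then compound (1–50 μM; DMSO ≤0.1%) for 48 h. MTS reagent 4 h at 37 °C, OD 550 nm; blank-subtracted, normalised to DMSO control (100%). IC50 by nonlinear regression; triplicates.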

[2] = tested on: MDA-MB-231; experiment: Growth inhibition of human MDA-MB-231 cells after 48 hrs by MTS assay; assay type: functional, cell-based; details: MDA-MB-231, 48 h; in short: as §1
[3] = tested on: CCRF-CEM; experiment: Growth inhibition of human CCRF-CEM cells after 48 hrs by SRB assay; assay type: functional, cell-based
[4] = tested on: HL-60(TB); experiment: Growth inhibition of human HL-60(TB) cells after 48 hrs by SRB assay; assay type: functional, cell-based; details: HL-60, 48 h
[5] = tested on: MOLT-4; experiment: Growth inhibition of human MOLT4 cells after 48 hrs by SRB assay; assay type: functional, cell-based; details: MOLT-4, 48 h
[6] = tested on: RPMI-8226; experiment: Growth inhibition of human RPMI8226 cells after 48 hrs by SRB assay; assay type: functional, cell-based; details: RPMI-8226, 48 h
[7] = tested on: NCI-H522; experiment: Growth inhibition of human NCI-H522 cells after 48 hrs by SRB assay; assay type: functional, cell-based; details: NCI-H522, 48 h
[8] = tested on: EKVX; experiment: Growth inhibition of human EKVX cells after 48 hrs by SRB assay; assay type: functional, cell-based
[9] = tested on: COLO 205; experiment: Growth inhibition of human COLO205 cells after 48 hrs by SRB assay; assay type: functional, cell-based; details: COLO 205, 48 h
[10] = tested on: HT-29; experiment: Growth inhibition of human HT-29 cells after 48 hrs by SRB assay; assay type: functional, cell-based; details: HT-29, 48 h
[11] = tested on: SW-620; experiment: Growth inhibition of human SW620 cells after 48 hrs by SRB assay; assay type: functional, cell-based; details: SW-620, 48 h
[12] = tested on: SF-539; experiment: Growth inhibition of human SF539 cells after 48 hrs by SRB assay; assay type: functional, cell-based; details: SF-539, 48 h
[13] = tested on: SK-MEL-28; experiment: Growth inhibition of human SK-MEL-28 cells after 48 hrs by SRB assay; assay type: functional, cell-based; details: SK-MEL-28, 48 h
[14] = tested on: SK-MEL-5; experiment: Growth inhibition of human SK-MEL-5 cells after 48 hrs by SRB assay; assay type: functional, cell-based; details: SK-MEL-5, 48 h
[15] = tested on: MDA-MB-435; experiment: Growth inhibition of human MDA-MB-435 cells after 48 hrs by SRB assay; assay type: functional, cell-based; details: MDA-MB-435, 48 h
[16] = tested on: OVCAR-3; experiment: Growth inhibition of human OVCAR3 cells after 48 hrs by SRB assay; assay type: functional, cell-based; details: OVCAR-3, 48 h
[17] = tested on: CAKI-1; experiment: Growth inhibition of human Caki1 cells after 48 hrs by SRB assay; assay type: functional, cell-based; details: CAKI-1, 48 h
[18] = tested on: RXF 393; experiment: Growth inhibition of human RXF393 cells after 48 hrs by SRB assay; assay type: functional, cell-based; details: RXF 393, 48 h
[19] = tested on: DU-145; experiment: Growth inhibition of human DU145 cells after 48 hrs by SRB assay; assay type: functional, cell-based; details: DU-145, 48 h
[20] = tested on: MCF7; experiment: Growth inhibition of human MCF7 cells after 48 hrs by SRB assay; assay type: functional, cell-based; details: MCF7, 48 h
[21] = tested on: MDA-MB-231; experiment: Growth inhibition of human MDA-MB-231 cells after 48 hrs by SRB assay; assay type: functional, cell-based; details: MDA-MB-231, 48 h
[22] = tested on: Hs-578T; experiment: Growth inhibition of human Hs 578T cells after 48 hrs by SRB assay; assay type: functional, cell-based
[23] = tested on: T47D; experiment: Growth inhibition of human T47D cells after 48 hrs by SRB assay; assay type: functional, cell-based
[24] = tested on: Vero; experiment: Antiproliferative activity against African green monkey Vero cells harboring GFP at 50 ug/ml after 4 days by fluorescence assay relative to control; assay type: cell-based; details: chlorocebus sabaeus, 96 h
In short: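 GFP-expressing VERO (ATCC CCL-81 stably transfected with pEGFP-N1) in MEM with 10% heat-inactivated FBS, pyruvate, NaHCO3 (geneticin omitted during assay); 3.3 × 10^4 cells per mL; compound added, 4 days at 37 °C, 5% CO2; quadruplicate; fluorescence ex 485/em 535 nm, day-0 signal subtracted; % cytotoxicity = [1 − (FU treated/FU 0.5% DMSO)] × 100; ellipticine positive control.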

[25] = tested on: MDA-MB-231; experiment: Antiproliferative activity against human MDA-MB-231 cells assessed as cell viability at 75 uM after 48 hrs by MTS assay relative to control; assay type: functional; details: MDA-MB-231, 48 h, read-out: Activity
[26] = tested on: PC-3; experiment: Growth inhibition of human PC3 cells after 48 hrs by SRB assay; assay type: functional, cell-based; details: PC-3, 48 h
[27] = tested on: MDA-MB-231; experiment: Growth inhibition of human MDA-MB-231 cells assessed as cell viability at 50 uM after 48 hrs by MTS assay relative to control; assay type: functional; details: MDA-MB-231, 48 h, read-out: Activity; in short: as §1
[28] = tested on: MDA-MB-231; experiment: Cell cycle arrest in human MDA-MB-231 cells assessed as decrease in G0/G1 phase at 20 uM after 24 hrs by propidium iodide staining based flow cytometry relative to control; assay type: functional; design: scale not given: the % may be the effect or the level left
In short: (§2)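 MDA-MB-231 seeded at 5 × 10^5 per well, serum-starved 24 h, then treated 24 h (DMSO 0.1% control). Fixed overnight in 80% ethanol at 0 °C, washed, resuspended in PBS with 0.1% Triton X-100 and 0.1 mg mL−1 RNase A, stained with PI (50 μg mL−1) 30 min dark at 37 °C; flow cytometry, 1 × 10^4 events per sample; mean ± SEM of ≥3 independent experiments.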

[29] = tested on: MDA-MB-231; experiment: Cell cycle arrest in human MDA-MB-231 cells assessed as increase in G2/M phase at 20 uM after 24 hrs by propidium iodide staining based flow cytometry relative to control; assay type: functional; in short: as §2
[30] = tested on: MDA-MB-231; experiment: Induction of apoptosis in human MDA-MB-231 cells after 48 hrs by Annexin V-FITC/propidium iodide staining based flow cytometry; assay type: functional, cell-based
In short: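 MDA-MB-231 at 1 × 10^5 per well, treated 48 h, 24 h after serum removal, at 20–40 μM (DMSO 0.1% v/v control). Cells trypsinised, washed in cold PBS, stained with Annexin V-FITC and PI (50 μg mL−1) in binding buffer, 20 min dark at 0 °C; flow cytometry scoring viable, early/late apoptotic and necrotic fractions; 3 independent experiments.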

[31] = tested on: MCF7; experiment: Antiproliferative activity against human MCF7 cells at 50 uM after 48 hrs by MTS assay; assay type: functional, cell-based; in short: as §1
[32] = tested on: MDA-MB-231; experiment: Antiproliferative activity against human MDA-MB-231 cells assessed as cell viability at 20 uM after 48 hrs by MTS assay relative to control; assay type: functional; details: MDA-MB-231, 48 h, read-out: Activity; in short: as §1

## COC(=O)C[C@H]1C(=O)C=C2C3CC4CC(CC[C@@]4(C)N21)[C@]3(C)NC(C)=O (some centres not stated)
[1]
  growth inhibition (GI): inactive
[2]
  IC50: > 50 µM

## CC(=O)N[C@@]1(C)C2CC[C@]3(C)C(C2)CC1[C@H](C)N3C (some centres not stated)
[1]
  growth inhibition (GI): inactive

## CCC(=O)N[C@@]1(C)C2CC[C@@]3(C)N=C(CC)C1CC3C2 (relative stereo)
[1]
  growth inhibition (GI): inactive

## COC(=O)/C=C1\C(=O)C=C2C3CC4CC(CCC4(C)N21)C3(C)NC(C)=O (configuration not stated)
[3]
  IC50: 4.4 µM
[4]
  IC50: 5.5 µM
[5]
  IC50: 2.4 µM
[6]
  IC50: 4.1 µM
[7]
  IC50: 2 µM
[8]
  IC50: 12.2 µM
[9]
  IC50: 7.8 µM
[10]
  IC50: 7.5 µM
[11]
  IC50: 2.8 µM
[12]
  IC50: 3.3 µM
[13]
  IC50: 1.8 µM
[14]
  IC50: 6.3 µM
[15]
  IC50: 5.9 µM
[16]
  IC50: 11.8 µM
[17]
  IC50: 5.3 µM
[18]
  IC50: 6.7 µM
[19]
  IC50: 16.9 µM
[20]
  IC50: 7.1 µM
[21]
  IC50: 38.9 µM
[22]
  IC50: 10.9 µM
[23]
  IC50: 22.7 µM
[24]
  Activity: 77%
[25]
  viability at 75 µM: 80%
[26]
  IC50: 15.7 µM

## CC(=O)N[C@@]1(C)C2CC[C@@]3(C)N=C(CCl)C1CC3C2 (relative stereo)
[1]
  growth inhibition (GI): inactive

## CCC(=O)N[C@@]1(C)C2CC[C@@]3(C)N[C@@H](CC)C1CC3C2 (some centres not stated)
[1]
  growth inhibition (GI): inactive

## C[C@]1(NC(=O)CCl)C2CC[C@@]3(C)N=C(CCl)C1CC3C2 (relative stereo)
[27]
  viability at 50 µM: 24%
[2]
  IC50: 7.9 µM
[28]
  Activity: 20%
[29]
  Activity: 15%
[30]
  Activity: Dose-dependent effect
[31]
  Activity: inactive
[24]
  Activity: 84%
[32]
  viability at 20 µM: 90%

## CC(=O)N[C@@]1(C)C2CC[C@@]3(C)N[C@@H](C)C1CC3C2 (some centres not stated)
[1]
  growth inhibition (GI): inactive

## CC(=O)N[C@@]1(C)C2CC[C@@]3(C)N[C@@H](CCl)C1CC3C2 (some centres not stated)
[1]
  growth inhibition (GI): inactive

## CC(=O)N[C@@]1(C)C2CC[C@@]3(C)N=C(C)C1CC3C2 (relative stereo)
[1]
  growth inhibition (GI): inactive

## CCC(=O)N[C@@]1(C)C2CC[C@]3(C)C(C2)CC1[C@H](CC)N3C (some centres not stated)
[1]
  growth inhibition (GI): inactive
